Measurements reported in ChEMBL document CHEMBL5058577, “EUbOPEN Chemogenomics Library 2 (Multiplex)” (2022).

Test system: U2OS
Assay: Multiplex assay against U2OS
Type: toxicity, cell-based
Details: human
Procedure, shortened: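 Live cells carried four stains from seeding: Hoechst33342, BioTracker Green Microtubule Cytoskeleton Dye, MitoTracker Red and Annexin V Alexa Fluor 680. They were imaged on a CQ1 microscope at 37°C and 5% CO2 after compound addition. Using CellPathfinder machine-learning gating, cells were split into Hoechst high-intensity objects or normal cells, normal cells into healthy, pyknosed or fragmented nuclei, and pyknosed cells into mitotic or apoptotic; tubulin, mitochondrial-mass and membrane-permeability phenotypes are per cents of healthy-nucleus cells.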

[1] = 12 h, 1 µM, compound concentration 1 uM, replicate 1
[2] = 12 h, 1 µM, compound concentration 1 uM, replicate 2
[3] = 12 h, 10 µM, compound concentration 10 uM, replicate 1
[4] = 12 h, 10 µM, compound concentration 10 uM, replicate 2
[5] = 24 h, 1 µM, compound concentration 1 uM, replicate 1
[6] = 24 h, 1 µM, compound concentration 1 uM, replicate 2
[7] = 24 h, 10 µM, compound concentration 10 uM, replicate 1
[8] = 24 h, 10 µM, compound concentration 10 uM, replicate 2
[9] = 48 h, 1 µM, compound concentration 1 uM, replicate 1
[10] = 48 h, 1 µM, compound concentration 1 uM, replicate 2
[11] = 48 h, 10 µM, compound concentration 10 uM, replicate 1
[12] = 48 h, 10 µM, compound concentration 10 uM, replicate 2

COc1c(C)cc(NC(=O)c2nn(Cc3ccc(F)cc3)c3c2CN(C(=O)c2ccc[nH]2)C[C@]3(C)C(N)=O)cc1C
Population Apoptotic (%) [1]: 65%
Population Fragmented Nuclei (%) [1]: 22%
Population Healthy Nuclei (%) [1]: 65%
Population Hoechst High Intensity Objects (%) [1]: 2%
Population Membrane Permeable-Phenotype (%) [1]: 8%
Population Mitochondria Different-Phenotype (%) [1]: 3%
Population Mitotic Cells (%) [1]: 34%
Population Normal (%) [1]: 97%
Population Pyknosed Nuclei (%) [1]: 12%
Population Tubulin-Different-Phenotype (%) [1]: 5%
Total Cell Count [1]: 247
Population Apoptotic (%) [2]: 83%
Population Fragmented Nuclei (%) [2]: 21%
Population Healthy Nuclei (%) [2]: 72%
Population Mitochondria Different-Phenotype (%) [2]: 12%
Population Mitotic Cells (%) [2]: 16%
Population Pyknosed Nuclei (%) [2]: 6%
Population Tubulin-Different-Phenotype (%) [2]: 9%
Total Cell Count [2]: 102
Population Apoptotic (%) [3]: 33%
Population Fragmented Nuclei (%) [3]: 26%
Population Healthy Nuclei (%) [3]: 43%
Population Hoechst High Intensity Objects (%) [3]: 9%
Population Membrane Permeable-Phenotype (%) [3]: 77%
Population Mitochondria Different-Phenotype (%) [3]: 90%
Population Mitotic Cells (%) [3]: 66%
Population Normal (%) [3]: 90%
Population Pyknosed Nuclei (%) [3]: 29%
Population Tubulin-Different-Phenotype (%) [3]: 95%
Total Cell Count [3]: 223
Population Apoptotic (%) [4]: 60%
Population Fragmented Nuclei (%) [4]: 11%
Population Healthy Nuclei (%) [4]: 66%
Population Hoechst High Intensity Objects (%) [4]: 8%
Population Membrane Permeable-Phenotype (%) [4]: 54%
Population Mitochondria Different-Phenotype (%) [4]: 97%
Population Mitotic Cells (%) [4]: 39%
Population Normal (%) [4]: 91%
Population Pyknosed Nuclei (%) [4]: 21%
Population Tubulin-Different-Phenotype (%) [4]: 100%
Total Cell Count [4]: 119
Population Apoptotic (%) [5]: 67%
Population Fragmented Nuclei (%) [5]: 16%
Population Healthy Nuclei (%) [5]: 71%
Population Hoechst High Intensity Objects (%) [5]: 5%
Population Membrane Permeable-Phenotype (%) [5]: 8%
Population Mitochondria Different-Phenotype (%) [5]: 6%
Population Mitotic Cells (%) [5]: 32%
Population Normal (%) [5]: 94%
Population Pyknosed Nuclei (%) [5]: 12%
Population Tubulin-Different-Phenotype (%) [5]: 7%
Total Cell Count [5]: 265
Population Apoptotic (%) [6]: 61%
Population Fragmented Nuclei (%) [6]: 17%
Population Healthy Nuclei (%) [6]: 70%
Population Hoechst High Intensity Objects (%) [6]: 0%
Population Membrane Permeable-Phenotype (%) [6]: 7%
Population Mitochondria Different-Phenotype (%) [6]: 2%
Population Mitotic Cells (%) [6]: 38%
Population Normal (%) [6]: 99%
Population Pyknosed Nuclei (%) [6]: 11%
Population Tubulin-Different-Phenotype (%) [6]: 6%
Total Cell Count [6]: 111
Population Apoptotic (%) [7]: 66%
Population Fragmented Nuclei (%) [7]: 26%
Population Healthy Nuclei (%) [7]: 41%
Population Hoechst High Intensity Objects (%) [7]: 12%
Population Membrane Permeable-Phenotype (%) [7]: 46%
Population Mitochondria Different-Phenotype (%) [7]: 92%
Population Mitotic Cells (%) [7]: 33%
Population Normal (%) [7]: 87%
Population Pyknosed Nuclei (%) [7]: 31%
Population Tubulin-Different-Phenotype (%) [7]: 94%
Total Cell Count [7]: 216
Population Apoptotic (%) [8]: 65%
Population Fragmented Nuclei (%) [8]: 13%
Population Healthy Nuclei (%) [8]: 53%
Population Hoechst High Intensity Objects (%) [8]: 7%
Population Membrane Permeable-Phenotype (%) [8]: 49%
Population Mitochondria Different-Phenotype (%) [8]: 91%
Population Mitotic Cells (%) [8]: 34%
Population Normal (%) [8]: 92%
Population Pyknosed Nuclei (%) [8]: 33%
Population Tubulin-Different-Phenotype (%) [8]: 91%
Total Cell Count [8]: 123
Population Apoptotic (%) [9]: 79%
Population Fragmented Nuclei (%) [9]: 18%
Population Healthy Nuclei (%) [9]: 68%
Population Hoechst High Intensity Objects (%) [9]: 2%
Population Membrane Permeable-Phenotype (%) [9]: 4%
Population Mitochondria Different-Phenotype (%) [9]: 3%
Population Mitotic Cells (%) [9]: 20%
Population Normal (%) [9]: 97%
Population Pyknosed Nuclei (%) [9]: 13%
Population Tubulin-Different-Phenotype (%) [9]: 2%
Total Cell Count [9]: 365
Population Apoptotic (%) [10]: 84%
Population Fragmented Nuclei (%) [10]: 15%
Population Healthy Nuclei (%) [10]: 70%
Population Hoechst High Intensity Objects (%) [10]: 5%
Population Membrane Permeable-Phenotype (%) [10]: 9%
Population Mitochondria Different-Phenotype (%) [10]: 4%
Population Mitotic Cells (%) [10]: 15%
Population Normal (%) [10]: 94%
Population Tubulin-Different-Phenotype (%) [10]: 5%
Total Cell Count [10]: 152
Population Apoptotic (%) [11]: 84%
Population Fragmented Nuclei (%) [11]: 31%
Population Healthy Nuclei (%) [11]: 24%
Population Hoechst High Intensity Objects (%) [11]: 17%
Population Membrane Permeable-Phenotype (%) [11]: 69%
Population Mitochondria Different-Phenotype (%) [11]: 85%
Population Mitotic Cells (%) [11]: 15%
Population Normal (%) [11]: 82%
Population Pyknosed Nuclei (%) [11]: 44%
Population Tubulin-Different-Phenotype (%) [11]: 90%
Total Cell Count [11]: 212
Population Apoptotic (%) [12]: 87%
Population Fragmented Nuclei (%) [12]: 22%
Population Healthy Nuclei (%) [12]: 47%
Population Hoechst High Intensity Objects (%) [12]: 9%
Population Membrane Permeable-Phenotype (%) [12]: 50%
Population Mitochondria Different-Phenotype (%) [12]: 81%
Population Mitotic Cells (%) [12]: 12%
Population Normal (%) [12]: 90%
Population Pyknosed Nuclei (%) [12]: 29%
Population Tubulin-Different-Phenotype (%) [12]: 80%
Total Cell Count [12]: 150
